The values that follow come from publication PMC6363535 (Journal of pharmaceutical and biomedical analysis, 2018).

Values after ≈ are worked out from the molar mass of the structure shown.

In series [1] the test system is mAb 2G11G4. Nature of the series: indirect competitive ELISA. In kind it is binding, mouse. The note with it: for Cross reactivity: (IC50 of dihydroartemisinin/IC50 of the other compound) × 100; for IC50: icELISA, mAb 2G11G4, coating antigen 9-O-succinyldihydroartemisinin-OVA. On the technique in general: An ELISA detects its analyte on a solid surface through an enzyme-linked reagent.

Series [2] concerns mAb 2G11G4. Nature of the series: colloidal gold-based lateral flow immunoassay. In kind it is binding, mouse. The note with it: for dipstick cross-reaction: drug concentration less than 100 ng/mL; for dipstick test line: standards at 100 ng/mL; for dipstick inhibition: standards at 500 ng/mL. The method in brief:
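Anti-DHA mAb adsorbed onto 30 nm colloidal gold at pH 7.8, blocked with BSA, pelleted and resuspended in 0.01 M PBS pH 7.0. Gold-mAb was used at 30 μg/mL. Capture lines on nitrocellulose were 9-O-succinyl-DHA-BSA (1 mg/mL, test) and goat anti-mouse IgG (0.4 mg/mL, control), 5 mm apart. Aqueous DHA standards were 0–100 ng/mL. Indicator range is the lowest concentration at which the test line disappears visually.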

The conditions of series [3]: general statement, no reference given; cited from earlier work.
The subject of series [4] is artemisinin antibody developed earlier. The note with it: cited from earlier work.
The subject of series [5] is mAb 3D82G7. Conditions: cited from earlier work.
The nature of series [6]: time course of DHA degradation in malaria culture, measured by icELISA. The format is in vitro ADME, Plasmodium falciparum.
For series [7] the following is noted: buffer solution (pH=7.4); cited from earlier work.

For `CCN(CC)Cc1cc(Nc2ccnc3cc(Cl)ccc23)ccc1O` [Amodiaquine], in series [1], the Cross reactivity is listed as less than 0.02% and the IC50 is more than 20 mg/L.

In series [1], `CCCCN(CCCC)CC(O)c1cc(Cl)cc2c1-c1ccc(Cl)cc1/C2=C/c1ccc(Cl)cc1` (stereo not drawn) [Lumefantrine] yielded a Cross reactivity of less than 0.02% and an IC50 of more than 20 mg/L.

Consider `CO[C@H]1O[C@@H]2O[C@@]3(C)CC[C@H]4[C@H](C)CC[C@@H]([C@H]1C)[C@@]24OO3` [Artemether], for which, in series [2], the dipstick cross-reaction entry is reported as “did not cross-react”, the dipstick test line result was “showed obvious color” and the dipstick inhibition result was “no inhibition”. Moreover, in series [1], the Cross reactivity is listed as less than 0.02% and the IC50 was more than 20 mg/L. Also, in series [3], the water solubility entry is on record as “poor water solubility”.

In series [1], `Clc1ccc2c(N3CCN(CCCN4CCN(c5ccnc6cc(Cl)ccc56)CC4)CC3)ccnc2c1` [Piperaquine] gave a Cross reactivity of less than 0.02% and an IC50 of more than 20 mg/L.

Take `C[C@@H]1CC[C@H]2[C@@H](C)C(=O)O[C@@H]3O[C@@]4(C)CC[C@@H]1[C@]32OO4` [Artemisinin]: in series [2], the dipstick cross-reaction entry is “did not cross-react”, the dipstick test line entry is recorded as “showed obvious color” and the dipstick inhibition entry is on record as “different degrees of inhibition”. For the same molecule, in series [1], the Cross reactivity is reported as 52.3% and the IC50 was determined as 0.00222 mg/L (≈ 0.00786 µM). In addition, the water solubility result in series [3] is “poor water solubility”.

Consider `C[C@H]1[C@H](OC(=O)CCC(=O)O)O[C@@H]2O[C@@]3(C)CC[C@H]4[C@H](C)CC[C@@H]1[C@@]24OO3` [Artesunate], for which, in series [2], the dipstick cross-reaction result is “did not cross-react”, the dipstick test line result is “showed obvious color” and the dipstick inhibition entry is “different degrees of inhibition”. Further, in series [4], the cross-reactivity was 650%. In series [1], the Cross reactivity was 1.6% and the IC50 was 0.0704 mg/L (≈ 0.183 µM). In addition, in series [1] (listed as artesunate), the Cross reactivity entry is listed as “low or no cross reactivity”. Moreover, the cross-reactivity in series [5] is recorded as 460%.

Regarding `C[C@H]1[C@@H](O)O[C@@H]2O[C@@]3(C)CC[C@H]4[C@H](C)CC[C@@H]1[C@@]24OO3` [Dihydroartemisinin], the “indicator range (lowest concentration at which the test line was not visible)” value in series [2] (dipstick, serially diluted standard DHA) lay within 50 to 100 ng/mL. The molecule further came in with a Cross reactivity in series [1] of 100%. Besides, the “working range (IC20 – IC80)” value in series [1] (DHA concentration causing 20–80% inhibition of the signal) was 0.00026 to 0.00487 mg/L. In series [1], the IC50 was determined as 0.00116 mg/L (≈ 0.00408 µM). Besides, the results for the half-life at 200 nM in series [6] (Plasmodium falciparum), in series [6] (culture medium only (no cells)) and in series [6] (red blood cells in culture medium at 5% hematocrit) were 3.64 ± 0.48 h, 5.56 ± 0.87 h and 4.55 ± 0.69 h, respectively. Moreover, the “DHA concentration after 12 h of incubation” value in series [6] (parasite culture at 5% parasitemia, starting concentration 200 nM) was less than 4 nM. Also, the half-life in series [7] is given as 5.5 h.

In turn, `CCN(CC)CCCC(C)Nc1ccnc2cc(Cl)ccc12` (stereo not drawn) [Chloroquine] gave an IC50 in series [1] of more than 20 mg/L.

The IC50 is the concentration that inhibits the measured activity by half. The term half-life denotes how long it takes for the measured level to halve.
